Measured values from different studies.
Lines come from different studies, so protocols differ.
Observed: cell growth or viability

The inhibition of `O=c1[nH]cc(F)c(=O)[nH]1` is reported as 81.4% (LX-2; MTS; 50 µM, 72 h).
For `COc1ccc(NC(=O)Nc2ccc(-c3cn(Cc4ccc(C)cc4)nn3)cc2)cc1`, the viability was 77.3% (Huh-7; CCK-8; 50 µM, 48 h).
For `O=[N+]([O-])c1cc(I)c(O)c(C=NNc2ccc(Br)cc2)c1`, the IC50 was 11.4 µM (HEK-293T; MTT; 24 h).
`O=C(Nc1ccc(Cl)cc1)Nc1ccc(-c2cn(Cc3ccc(Br)cc3)nn2)cc1` has a viability of 65% (Huh-7; CCK-8; 50 µM, 72 h).
`COc1cc(NC(=O)c2cnn(-c3ccc([N+](=O)[O-])cc3)c2C(F)(F)F)cc(OC)c1OC` gave an inhibition of 11% (LX-2; MTS; 50 µM, 72 h).
`O=C(Nc1ccc(Cl)cc1)Nc1ccc(-c2cn(Cc3cccc(Cl)c3)nn2)cc1` gave a viability of 70.4% (Huh-7; CCK-8; 50 µM, 72 h).
For `COc1ccc(NC(=O)NCc2cn(Cc3ccccc3C)nn2)cc1`, the viability was 86.8% (Huh-7; CCK-8; 50 µM, 72 h).
`O=[N+]([O-])c1ccc(O)c(C=NNc2ccc(Br)cc2)c1` gave an IC50 of 16.2 µM (HEK-293T; MTT; 24 h).
The viability of `O=C(Nc1cccc(-c2cn(Cc3ccc(Br)cc3)nn2)c1)Nc1ccccc1Br` is reported as 61.2% (Huh-7; CCK-8; 50 µM, 48 h).
For `C=C(NC(=O)C(=C)NC(=O)c1csc(C2=N[C@@H]3c4csc(n4)[C@H]4NC(=O)c5csc(n5)[C@H]([C@](C)(O)[C@@H](C)O)NC(=O)[C@H]5CSC(=N5)/C(=C/C)NC(=O)[C@H]([C@@H](C)O)NC(=O)c5csc(n5)[C@]3(CC2)NC(=O)[C@H](C)NC(=O)C(=C)NC(=O)[C@H](C)NC(=O)[C@H]([C@@H](C)CC)N[C@@H]2C=Cc3c([C@H](C)O)cc(nc3[C@H]2O)C(=O)O[C@@H]4C)n1)C(N)=O`, the EC50 was 1.5 µM (NCI-H2009).
`O=C(NCc1cn(Cc2cccc(Cl)c2)nn1)Nc1ccc(Cl)cc1` has a viability of 86.1% (Huh-7; CCK-8; 50 µM, 48 h).
`COc1ccc(NC(=O)Nc2cccc(-c3cn(Cc4ccc(Br)cc4)nn3)c2)cc1` gave a viability of 10.7% (Huh-7; CCK-8; 50 µM, 72 h).
